RGS4 inh – RGS4 inhibitors, primary screen, cell-based, HEK293 M3R inducible RGS4, calcium flux | AID 463165, 2010 | Fluo-4 calcium flux; active compounds read high; triggered by carbachol at its EC20 | B-score at 10 µM | hit rate 0.45% among 310,000;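 active = B-score, a plate-corrected calcium signal, over three deviations above library mean, with baseline fluorescence within five deviations of library mean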;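 also: RGS4 expression induced by doxycycline in cells with stable M3 receptor; B-score is computed from the integrated fluorescence ratio over baseline after carbachol; higher B-score means a larger calcium signal and so more RGS4 inhibition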
Target sequence (P49798 whole entry, looked up): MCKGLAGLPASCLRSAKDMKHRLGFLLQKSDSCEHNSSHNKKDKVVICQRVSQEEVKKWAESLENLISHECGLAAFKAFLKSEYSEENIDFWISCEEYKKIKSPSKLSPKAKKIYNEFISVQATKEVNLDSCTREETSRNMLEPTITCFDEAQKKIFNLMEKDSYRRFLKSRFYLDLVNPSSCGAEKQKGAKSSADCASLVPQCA
MrgX1 allo act – positive allosteric modulators of MrgX1, primary screen, HEK293 cells, Fluo-4 calcium flux. Mas-related G-protein coupled receptor member X1 (Homo sapiens), Q96LB2. FDSS; active compounds read high. B-score at 10 µM. hit rate 0.63% among 310,000. AID 588675, 2011;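 active = plate-corrected calcium response at least 3 library SD above typical, normal starting fluorescence, not activating the receptor alone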;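 also: compound read alongside a low EC10 to EC30 dose of BAM8-22 agonist; peak minus trough fluorescence over baseline measured at the second addition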
Target sequence (Q96LB2 whole entry, looked up): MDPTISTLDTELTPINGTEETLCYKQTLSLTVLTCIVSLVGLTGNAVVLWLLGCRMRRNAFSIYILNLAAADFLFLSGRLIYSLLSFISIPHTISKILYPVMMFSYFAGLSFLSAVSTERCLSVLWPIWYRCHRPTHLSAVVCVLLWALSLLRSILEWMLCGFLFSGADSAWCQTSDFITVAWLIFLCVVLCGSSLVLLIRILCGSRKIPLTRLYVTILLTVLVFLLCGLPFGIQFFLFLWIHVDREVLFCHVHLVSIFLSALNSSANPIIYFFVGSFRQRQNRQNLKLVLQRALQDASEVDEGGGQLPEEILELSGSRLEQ
MrgX1 agonist – agonists of human MrgX1 receptor, primary screen, HEK293 cells, Fluo-4 calcium flux. Mas-related G-protein coupled receptor member X1 (Homo sapiens), Q96LB2. Fluo-4 calcium fluorescence, agonist mode; active compounds read high. B-score at 10 µM. hit rate 0.44% among 310,000;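 active = calcium response B-score plate-corrected fluorescence ratio at least 3 library SD, with starting fluorescence B-score inside 5 SD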
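Material: HEK293 cells stably expressing human MrgX1 receptor | Quantity: 15,000 cells per well | Times: Cells plated overnight, dye loaded 0.5 h 37 °C, 0.5 h room temperature | Measured by: Kinetic Fluo-4 NW fluorescence of intracellular calcium | Control set: Positive and negative controls per plate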
MrgX1 antag – antagonists of human MrgX1 receptor, primary screen, HEK293 cells, Fluo-4 calcium flux; Mas-related G-protein coupled receptor member X1 (Homo sapiens), Q96LB2; BAM8-22 antagonism; active compounds read low; B-score at 10 µM; hit rate 1.3% among 310,000;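 active = calcium-response B-score plate-corrected more than 3 library SD below zero, starting fluorescence within 5 deviations, no agonist response on first addition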;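 also: peak minus trough fluorescence over baseline after final BAM8-22 challenge near maximal dose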
RGS4 act – RGS4 potentiators or activators, primary screen, cell-based, HEK293 M3R inducible RGS4, calcium flux; hit rate 0.92% among 310,000; carbachol calcium flux Fluo4; active compounds read low; B-score at 10 µM; AID 463111, 2010;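 active = B-score of the integrated calcium signal more than 4 SD below the library mean, with starting fluorescence not abnormally high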;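 also: negative B-score means reduced calcium response which marks RGS4 activation or potentiation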
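test system = HEK293 cells with stable M3R and inducible RGS4 | schedule = recording 10 s baseline at 1 Hz, 100 s post-agonist | technique = Fluo4-AM (2 µM) calcium-flux fluorescence, kinetic read | measure = Agonist-evoked peak-minus-minimum fluorescence over baseline, integrated ratio, B score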
The depositor's hits bear a star. Rows were chosen to be rich in hits. Some 3.5% of all compounds tested hit in one or more screens of this group.

C/C(=N\O)C(C)(C)Nc1ccc(Cl)cc1 was read as RGS4 inh inactive, MrgX1 allo act inactive, MrgX1 agonist 44*, MrgX1 antag inactive and RGS4 act inactive.
Screening COc1cccc(C(C(=O)NC2CCCCC2)N(C(=O)CNC(=O)c2ccco2)c2cccnc2)c1 (centres undefined) returned RGS4 inh inactive, MrgX1 allo act inactive, MrgX1 agonist inactive, MrgX1 antag inactive and RGS4 act inactive.
Cn1cc(Cl)c(C(=O)NC2CCCCCC2)n1 was read as RGS4 inh inactive, MrgX1 allo act inactive, MrgX1 agonist inactive, MrgX1 antag inactive and RGS4 act inactive.
For Cc1cccn2c(=O)c(C=NCc3ccccc3)c(NCCO)nc12 the results were RGS4 inh inactive, MrgX1 allo act inactive, MrgX1 agonist inactive, MrgX1 antag inactive and RGS4 act inactive.
Screening CCOC(=O)C1=C(C)N=c2s/c(=C\c3ccc(O)c([N+](=O)[O-])c3)c(=O)n2C1c1ccccc1OC (centres undefined) returned RGS4 inh inactive, MrgX1 allo act inactive, MrgX1 agonist inactive, MrgX1 antag -4.6* and RGS4 act inactive.
Screening O=C(/C=C/c1ccccc1Br)c1ccc2c(c1)OCO2 returned RGS4 inh inactive, MrgX1 allo act inactive, MrgX1 agonist inactive, MrgX1 antag inactive and RGS4 act -11*.
For CCN1C(=O)/C(=C/C=C2/CCCN2C)OC1=S the results were RGS4 inh inactive, MrgX1 allo act inactive, MrgX1 agonist 27*, MrgX1 antag inactive and RGS4 act inactive.
CN(C)/C=C/C(=O)c1cnc(-c2ccc(Cl)cc2)s1 was read as RGS4 inh inactive, MrgX1 allo act inactive, MrgX1 agonist inactive, MrgX1 antag inactive and RGS4 act inactive.
Screening CC(C)OC(=O)c1cc2c(ccn2C)n1CC(=O)N(Cc1ccccc1)c1ccc(F)cc1 returned RGS4 inh inactive, MrgX1 allo act inactive, MrgX1 agonist inactive, MrgX1 antag inactive and RGS4 act inactive.
`Cc1ccn2c(=O)nc(SCC(=O)Nc3cc(C)on3)nc2c1` gave RGS4 inh inactive, MrgX1 allo act inactive, MrgX1 agonist inactive, MrgX1 antag inactive and RGS4 act inactive.
Screening COc1ccccc1Oc1ccc(S(=O)(=O)N2CCCC2)cc1 returned RGS4 inh inactive, MrgX1 allo act inactive, MrgX1 agonist inactive, MrgX1 antag -6.1* and RGS4 act inactive.
COc1ccc(C(=O)/C=C/c2ccc(N3CCCCC3)c([N+](=O)[O-])c2)c(OC)c1 was read as RGS4 inh inactive, MrgX1 allo act 14*, MrgX1 agonist inactive, MrgX1 antag inactive and RGS4 act inactive.
Screening CCCC[C@@H]1C[C@H]1[C@@H](NC(=O)c1ccccc1)c1ccccc1C(F)(F)F returned RGS4 inh inactive, MrgX1 allo act inactive, MrgX1 agonist inactive, MrgX1 antag inactive and RGS4 act inactive.
`COc1ccc(/C(C)=N/NC(=O)c2ccncc2)cc1` gave RGS4 inh inactive, MrgX1 allo act inactive, MrgX1 agonist inactive, MrgX1 antag inactive and RGS4 act inactive.
O=[N+]([O-])c1ccc(/C([O-])=C(/C(=S)Nc2ccccc2F)[n+]2ccccc2)cc1 was read as RGS4 inh inactive, MrgX1 allo act inactive, MrgX1 agonist inactive, MrgX1 antag inactive and RGS4 act inactive.
Cn1nc(CC(=O)Nc2ncc(Br)s2)c2ccccc2c1=O was read as RGS4 inh inactive, MrgX1 allo act 8.9*, MrgX1 agonist inactive, MrgX1 antag inactive and RGS4 act inactive.
For CCOC(=O)Oc1ccc2oc(=O)cc(C)c2c1 the results were RGS4 inh inactive, MrgX1 allo act inactive, MrgX1 agonist inactive, MrgX1 antag inactive and RGS4 act inactive.
Screening O=c1cc(O)c2sc(Nc3ccc(Cl)c(F)c3)nc2[nH]1 returned RGS4 inh inactive, MrgX1 allo act inactive, MrgX1 agonist inactive, MrgX1 antag inactive and RGS4 act inactive.
Screening CCOC(=O)C(NCCc1ccc(F)cc1)(NC(=O)CC)C(F)(F)F (centres undefined) returned RGS4 inh inactive, MrgX1 allo act inactive, MrgX1 agonist inactive, MrgX1 antag inactive and RGS4 act inactive.
O=[N+]([O-])/C=C/c1c(OCc2ccccc2)ccc2ccccc12 was read as RGS4 inh 13*, MrgX1 allo act inactive, MrgX1 agonist inactive, MrgX1 antag inactive and RGS4 act inactive.
CN(C)CCNC(C(=O)Nc1cccc(C(F)(F)F)c1)c1ccccc1 (centres undefined) was read as RGS4 inh inactive, MrgX1 allo act inactive, MrgX1 agonist inactive, MrgX1 antag inactive and RGS4 act -7.1*.
For Cn1cc(CN2CCN(Cc3ccc4c(c3)OCO4)CC2)c(-c2ccccc2F)n1 the results were RGS4 inh inactive, MrgX1 allo act inactive, MrgX1 agonist inactive, MrgX1 antag inactive and RGS4 act inactive.
Cc1cccn2c(=O)c(/C=C(\C#N)S(=O)(=O)c3ccccc3)c(N3CCN(Cc4ccccc4)CC3)nc12 was read as RGS4 inh inactive, MrgX1 allo act inactive, MrgX1 agonist inactive, MrgX1 antag inactive and RGS4 act -7.2*.
For CCOC(=O)c1c(C)nc2c(c1-c1cc(OC)ccc1OC)C(=O)c1ccccc1-2 the results were RGS4 inh inactive, MrgX1 allo act inactive, MrgX1 agonist inactive, MrgX1 antag inactive and RGS4 act inactive.
`CCCN(C(=O)CSCc1ccccc1C)c1c(N)n(Cc2ccccc2)c(=O)[nH]c1=O` gave RGS4 inh inactive, MrgX1 allo act inactive, MrgX1 agonist inactive, MrgX1 antag -7.2* and RGS4 act inactive.
`CN(C)CCCOc1cccc(Oc2ccccc2)c1` gave RGS4 inh inactive, MrgX1 allo act inactive, MrgX1 agonist inactive, MrgX1 antag inactive and RGS4 act -7.5*.
`COc1ccc(C(=O)Nc2ccc(Cl)cc2C(=O)NCCN2CCOCC2)cc1` gave RGS4 inh inactive, MrgX1 allo act inactive, MrgX1 agonist inactive, MrgX1 antag inactive and RGS4 act inactive.
For CCCN(CC(=O)Nc1ccccc1C)C(=O)c1ccc(C)c(S(=O)(=O)N2CCCCC2)c1 the results were RGS4 inh inactive, MrgX1 allo act inactive, MrgX1 agonist inactive, MrgX1 antag -5.4* and RGS4 act inactive.

Screening data: PubChem BioAssay, Johns Hopkins Ion Channel Center
